MrgX1 agonist: agonists of human MrgX1 receptor; 0.44% of 310,000 active; AID 588627; MrgX1-HEK293 cells, Fluo-4 calcium fluorescence, agonist mode; active compounds read high; B-score at 10 µM;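 active = calcium response B-score plate-corrected fluorescence ratio at least 3 library SD, with starting fluorescence B-score inside 5 SD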
Target sequence (Q96LB2 whole entry, looked up): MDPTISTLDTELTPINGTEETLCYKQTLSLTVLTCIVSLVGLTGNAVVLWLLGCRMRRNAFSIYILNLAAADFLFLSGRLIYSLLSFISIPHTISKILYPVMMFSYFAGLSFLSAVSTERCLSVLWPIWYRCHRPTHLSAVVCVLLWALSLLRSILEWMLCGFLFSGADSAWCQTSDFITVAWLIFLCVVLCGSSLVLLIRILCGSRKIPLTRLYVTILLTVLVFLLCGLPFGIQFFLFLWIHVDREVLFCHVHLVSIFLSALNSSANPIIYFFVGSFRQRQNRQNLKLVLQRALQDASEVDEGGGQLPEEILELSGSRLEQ
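Assay system: MrgX1-expressing HEK293 cells / Amount: fifteen thousand cells per well / Doses: test compound in the initial addition of three / Timing: cells plated overnight, dye loaded 0.5 h 37 °C, 0.5 h room temperature / Technique: kinetic calcium dye fluorescence, Fluo-4 NW / Control set: positive and negative controls per plate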
RGS4 pot: potentiators or activators of RGS4 | HEK293 M3R/inducible RGS4, carbachol calcium flux Fluo4; active compounds read low | B-score at 10 µM | 0.92% of 310,000 active;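 active = B-score of the integrated calcium signal more than 4 SD below the library mean, with starting fluorescence not abnormally high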;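 also: negative B-score means reduced calcium response which marks RGS4 activation or potentiation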
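Test system: HEK293 cells with stable M3R and inducible RGS4; also added: carbachol at ECmax as muscarinic agonist stimulus; schedule: dye loading 30 min 37 °C, buffer rest 30 min RT; technique: kinetic calcium fluorescence imaging with Fluo4-AM dye, 2 µM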
MrgX1 PAM: allosterically activates human MrgX1 receptor signaling. Q96LB2. MrgX1-HEK293, Fluo-4 calcium flux, FDSS; active compounds read high. B-score at 10 µM. 0.63% of 310,000 active. AID 588675;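 active = plate-corrected calcium response at least 3 library SD above typical, normal starting fluorescence, not activating the receptor alone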;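 also: compound read alongside a low EC10 to EC30 dose of BAM8-22 agonist; peak minus trough fluorescence over baseline measured at the second addition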
RGS4 inh: inhibitors of human RGS4; P49798; HEK293 M3R/RGS4 inducible, Fluo-4 calcium flux; active compounds read high; triggered by carbachol at its EC20; B-score at 10 µM; 0.45% of 310,000 active;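 active = B-score, a plate-corrected calcium signal, over three deviations above library mean, with baseline fluorescence within five deviations of library mean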;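 also: RGS4 expression induced by doxycycline in cells with stable M3 receptor; B-score is computed from the integrated fluorescence ratio over baseline after carbachol; higher B-score means a larger calcium signal and so more RGS4 inhibition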
Target sequence (P49798 whole entry, looked up): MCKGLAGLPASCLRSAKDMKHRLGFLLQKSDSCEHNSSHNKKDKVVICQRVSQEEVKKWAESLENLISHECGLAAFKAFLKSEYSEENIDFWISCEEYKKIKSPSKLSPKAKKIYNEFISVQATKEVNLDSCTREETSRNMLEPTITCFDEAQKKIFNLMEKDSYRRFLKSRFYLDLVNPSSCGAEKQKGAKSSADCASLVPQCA
MrgX1 antag: human MrgX1 receptor antagonism, primary screen | Q96LB2 | MRGX1-HEK293 calcium flux, Fluo-4, BAM8-22 antagonism; active compounds read low | B-score at 10 µM | 1.3% of 310,000 active;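 active = calcium-response B-score plate-corrected more than 3 library SD below zero, starting fluorescence within 5 deviations, no agonist response on first addition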;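 also: peak minus trough fluorescence over baseline after final BAM8-22 challenge near maximal dose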
MrgX1 ag confirm: confirmation of human MrgX1 receptor agonists; activation, % at 10 µM; 78% of 600 active; AID 602412; MrgX1-HEK293, Fluo-4 calcium fluorescence, FDSS; shares compounds with MrgX1 agonist;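 active = calcium signal rise, corrected for plate position, at least 3 library SD high, with starting brightness within 5 such deviations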
HEK293 Ca flux: counter-screen for MrgX1 antagonists: effect in parental HEK293 cells. shares compounds with MrgX1 antag. Fluo-4 calcium fluorescence, FDSS. fluorescence ratio F(max-min)/F0 at 10 µM. 2% of 4,000 active. AID 624111;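 active = duplicate-averaged calcium fluorescence ratio at least three times the standard deviation of buffer wells, a nonspecific response in parental cells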
HEK293 Ca counter: activity in parental HEK293 cells without MrgX1; shares compounds with MrgX1 antag; parental HEK293 calcium flux, Fluo-4 fluorescence ratio; active compounds read high; fluorescence ratio F(max-min)/F0 at 10 µM; 0.4% of 4,000 active; AID 624114;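 active = calcium fluorescence ratio, averaged over duplicates, at least 3 SD of the buffer-well ratio, meaning a nonspecific response in receptor-free cells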;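 also: untransfected parental HEK293 lacking MrgX1 used as counterscreen for MrgX1 allosteric activators; fluorescence change taken during the second addition on a kinetic imager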
HEK293 Ca cntr2: MrgX1 activator counter-screen hit in parental HEK293 cells; shares compounds with MrgX1 antag; Fluo-4 calcium fluorescence (FDSS); active compounds read high; fluorescence ratio F(max-min)/F0 at 10 µM; 8.7% of 4,000 active; AID 624115;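 active = calcium fluorescence ratio at least three times the spread of buffer wells, meaning a non-specific response in parental cells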
Starred values were filed as active, the others as inactive; i = inactive; . = no result shown. Only some compounds are listed: those with a hit (about 3.5% of all), similar ones and a draw of the others.

SMILES	MrgX1 agonist	RGS4 pot	MrgX1 PAM	RGS4 inh	MrgX1 antag	MrgX1 ag confirm	HEK293 Ca flux	HEK293 Ca counter	HEK293 Ca cntr2
O=C(Cc1c2ccccc2nc2ccccc12)c1ccccc1	30.6*	i	i	i	i	i	i	i	i
Cc1ccc(-n2c(CCC(=O)O)ccc2-c2cccs2)cc1C	29*	i	i	i	i	216.2%*	i	i	i
Cc1cc(C)nc(/N=C(\N)Nc2ccc(CC(=O)OC(C)C)cc2)n1	143*	i	i	i	i	424.4%*	i	i	90*
O=C(N/N=C/c1cc([N+](=O)[O-])cc(Br)c1O)C12CC3CCC(CC(C3)C1)C2	73*	i	i	i	i	174.6%*	i	i	92.3*
Cc1ccc(NC(=O)CCSCCc2ccccn2)cc1	i	i	i	i	i	.	.	.	.
Cc1ccccc1OCC1Cn2c(nc3c2c(=O)n(C)c(=O)n3C)O1 (centres undefined)	i	i	i	i	i	.	.	.	.
CCOC(=O)C(NC(=O)c1ccccc1)(Nc1cc(C)on1)C(F)(F)F (centres undefined)	i	i	i	i	i	.	.	.	.
CCOC(=O)c1ccc(NC(=O)COC(=O)Cc2csc(-c3ccccc3)n2)cc1	i	i	i	i	i	.	.	.	.
CC(C)Oc1ccc(C(=O)CCN2CCOCC2)cc1	65.5*	i	i	i	i	i	i	i	i
O=C(O)c1cnn(-c2nc(-c3cccc(F)c3)cs2)c1C(F)(F)F	48.1*	i	i	i	i	155.9%*	i	i	i
Fc1cccc(NCCc2c[nH]c3ccccc23)n1	27.7*	i	i	i	i	116.2%*	i	i	i
Cc1cc(C)nc(/N=C(\N)Nc2ccc(OCCC(C)C)cc2)n1	118*	i	i	i	i	599.1%*	i	i	124*
Cn1c(=O)c(C(=O)NNC(=O)c2ccccc2F)c(O)c2ccccc21	65.3*	i	i	i	i	404.8%*	i	i	70.8*
c1ccc2c(N3CCCCC3)nc(N3CCCC3)nc2c1	i	i	i	i	i	.	.	.	.
O=C(CC(=O)c1c(F)cccc1Cl)c1ccccc1O	52.9*	i	i	i	i	325.6%*	i	i	72.9*
CCCCC(=O)NNC(=S)NC(=O)c1ccc(C)cc1	150*	i	i	i	i	712.2%*	i	i	159*
CCOc1ccc(C(CC(=O)O)NC(=O)COc2ccc3ccccc3c2)cc1OC (centres undefined)	i	i	i	i	i	.	.	.	.
O=c1cc(NC2CCCCC2)c2ccccc2o1	i	i	i	i	i	.	.	.	.
CCOC(=O)N1CCN(C(=O)c2c[nH]c3ccc(S(=O)(=O)N(C)c4cccc(C)c4)cc3c2=O)CC1	34.2*	i	i	i	i	191.5%*	i	i	49.5*
Cn1c2ccccc2c(=O)c2c(=O)n(C3CCCCC3)c(-c3ccco3)nc21	90.8*	i	i	i	i	589.3%*	i	i	113*
Cc1ccc(C(=O)NNC(=S)NC(=O)c2ccc(Cl)cc2Cl)cc1	131*	i	i	i	i	585.4%*	i	i	116*
COc1ccc(C)cc1NC(=O)CCNS(=O)(=O)c1ccc2c(c1)CCC(=O)N2	i	i	i	i	i	.	.	.	.
Cc1ccc(C(=O)Nc2nnc(S(=O)(=O)N3CCCCCC3)s2)cc1	i	i	i	i	i	.	.	.	.
CCOC(=O)C1(CC2CCCCO2)CCN(Cc2cc3ccccc3[nH]2)CC1 (centres undefined)	113*	i	i	i	i	650.5%*	i	i	95*
CC1=NN2C(=N)/C(=C\c3ccc(SCc4ccccc4)o3)C(=O)N=C2S1	i	i	i	i	i	.	.	.	.
SMILES	MrgX1 agonist	RGS4 pot	MrgX1 PAM	RGS4 inh	MrgX1 antag	MrgX1 ag confirm	HEK293 Ca flux	HEK293 Ca counter	HEK293 Ca cntr2
O=C(CNCC1(N2CCOCC2)CCCCC1)Nc1ccc(Cl)cc1	74*	i	i	i	i	i	i	i	i
CCOC(=O)c1ccc(N=c2sc(C(=O)OC)cc(=O)n2CCCN2CCOCC2)cc1	i	i	i	i	i	.	.	.	.
COc1cccc(CNC(=O)c2ccc(CS(=O)(=O)Cc3ccccc3C)o2)c1	i	i	i	i	i	.	.	.	.
CCOC(=O)Cc1csc(N/C(=N/S(=O)(=O)c2ccc(F)cc2F)c2ccccc2)n1	30*	i	i	i	i	181.5%*	i	i	i
O=C(NC(=S)NC1C2CC3CC(C2)CC1C3)c1ccccc1 (centres undefined)	i	i	i	i	i	.	.	.	.
Cc1cc(C)n(-c2nc(C)nc(NCc3ccccc3)n2)n1	33.5*	i	i	i	i	129.9%*	i	i	i
Cc1ccccc1-c1noc(C(C)NC(=O)c2ccco2)n1 (centres undefined)	i	i	i	i	i	.	.	.	.
O=C(O)c1cccnc1SCC(=O)N1CCCc2ccccc21	35.7*	i	i	i	i	i	i	i	i
CCOC(=O)c1cnc(-c2ccccc2)nc1N(C)C	i	i	i	i	i	.	.	.	.
Cc1cccc(C)c1NC(=O)C(=O)NCCc1c[nH]c2ccccc12	40.6*	i	i	i	i	i	i	48.6*	i
CCNc1nc(N2CCCC2)nc(N2CCCC2)n1	i	i	i	i	i	.	.	.	.
CCOc1ccc(CN2CCNC(=O)C2CC(=O)NC2CCOCC2)cc1 (centres undefined)	i	i	i	i	i	.	.	.	.
O=C(NNS(=O)(=O)c1ccccc1)Nc1ccc(F)cc1	i	i	i	i	i	.	.	.	.
CC(C)c1ccc(N(C(=O)c2csnn2)C(C(=O)NC2CCCC2)c2cccnc2)cc1 (centres undefined)	32.7*	i	i	i	i	i	i	i	i
c1cncc(C2OCC3(CO2)COC(c2cccnc2)OC3)c1 (centres undefined)	i	i	i	i	i	.	.	.	.
CCCn1c(=O)c(C(=O)NNC(=O)c2ccccc2Cl)c(O)c2ccccc21	97.4*	i	i	i	i	307.7%*	i	i	63.7*
c1ccc(N2CCN(c3ncnc4sc5c(c34)CCC5)CC2)cc1	i	i	i	i	i	.	.	.	.

Screening data: PubChem BioAssay, Johns Hopkins Ion Channel Center
